Test results published in ChEMBL document CHEMBL1177891, “Synthesis and bioassay of pyrrolyl oxazolines and thiazolines” (2010).
Converted amounts (≈) assume the structure as drawn.

Legend:
Type in all cases: functional
Staphylococcus aureus [1] = test: Antibacterial activity against Staphylococcus aureus at 200 ug/disk after 24 hrs by disk diffusion method; conditions: read-out: IZ
Method in brief: (§1)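 Agar disc diffusion on nutrient agar with NCIM bacteria. 6 mm sterile paper discs moistened with compound in DMSO (100 or 200 μg/disc) placed on pre-inoculated plates. Incubated at 37 °C; growth-inhibition zone diameter measured after 24 h. Chloramphenicol control.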

Aspergillus niger [2] = test: Antifungal activity against Aspergillus niger after 48 hrs by microdilution susceptibility assay
Method in brief: (§2)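 Fungal strains from NCIM. Microdilution: stocks at 800 μg/ml in DMSO, two-fold dilutions 400 down to 6.25 μg/ml, wells inoculated with fungal suspension, incubated 36 °C for 48 h. MIC read as lowest concentration without turbidity. Ketoconazole reference.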

Staphylococcus aureus [3] = test: Antibacterial activity against Staphylococcus aureus after 24 hrs by microdilution susceptibility assay
Method in brief: (§3)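 Bacterial strains from NCIM. Broth microdilution: stocks at 800 μg/ml in DMSO, two-fold dilutions 400, 200, 100 ... 6.25 μg/ml, wells inoculated with bacterial suspension, 36 °C for 24 h. MIC = lowest concentration with no turbidity (no visible growth). Chloramphenicol as reference.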

Klebsiella pneumoniae [4] = test: Antibacterial activity against Klebsiella pneumoniae after 24 hrs by microdilution susceptibility assay; method in brief: as §3
Klebsiella pneumoniae [5] = test: Antibacterial activity against Klebsiella pneumoniae at 100 ug/disk after 24 hrs by disk diffusion method; conditions: read-out: IZ; method in brief: as §1
Proteus vulgaris [6] = test: Antibacterial activity against Proteus vulgaris at 200 ug/disk after 24 hrs by disk diffusion method; conditions: read-out: IZ; method in brief: as §1
Curvularia lunata [7] = test: Antifungal activity against Curvularia lunata after 48 hrs by microdilution susceptibility assay; method in brief: as §2
Staphylococcus aureus [8] = test: Antibacterial activity against Staphylococcus aureus at 100 ug/disk after 24 hrs by disk diffusion method; conditions: read-out: IZ; method in brief: as §1
Bacillus subtilis [9] = test: Antibacterial activity against Bacillus subtilis at 200 ug/disk after 24 hrs by disk diffusion method; conditions: read-out: IZ; method in brief: as §1
Aspergillus niger [10] = test: Antifungal activity against Aspergillus niger at 100 ug/disk after 48 hrs by disk diffusion method; conditions: read-out: IZ
Method in brief: (§4)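 Fungi from NCIM on nutrient agar plates, pre-inoculated. 6 mm paper discs carrying 100 or 200 μg compound in DMSO applied. Plates incubated at 37 °C and inhibition zone diameter measured at 48 h. Ketoconazole control.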

Fusarium solani [11] = test: Antifungal activity against Fusarium solani at 100 ug/disk after 48 hrs by disk diffusion method; conditions: read-out: IZ; method in brief: as §4
Curvularia lunata [12] = test: Antifungal activity against […] lunata at 200 ug/disk after 48 hrs by disk diffusion method; conditions: read-out: IZ; method in brief: as §4
Proteus vulgaris [13] = test: Antibacterial activity against Proteus vulgaris after 24 hrs by microdilution susceptibility assay; method in brief: as §3
[14] = Antioxidant activity assessed as increase in reducing power at 100 uM
Method in brief: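 Oyaizu method. Compound at 100 μM in methanol mixed with 0.2 M phosphate buffer pH 6.6 and 1% potassium ferricyanide, 50 °C for 20 min. 10% TCA added, then centrifuged 3000 rpm for 10 min. Upper layer mixed with water and 0.1% FeCl3; absorbance read at 700 nm.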

Klebsiella pneumoniae [15] = test: Antibacterial activity against Klebsiella pneumoniae at 200 ug/disk after 24 hrs by disk diffusion method; conditions: read-out: IZ; method in brief: as §1
Fusarium solani [16] = test: Antifungal activity against Fusarium solani at 200 ug/disk after 48 hrs by disk diffusion method; conditions: read-out: IZ; method in brief: as §4
Aspergillus niger [17] = test: Antifungal activity against Aspergillus niger at 200 ug/disk after 48 hrs by disk diffusion method; conditions: read-out: IZ; method in brief: as §4
Bacillus subtilis [18] = test: Antibacterial activity against Bacillus subtilis after 24 hrs by microdilution susceptibility assay; method in brief: as §3
Curvularia lunata [19] = test: Antifungal activity against Curvularia lunata at 100 ug/disk after 48 hrs by disk diffusion method; conditions: read-out: IZ; method in brief: as §4
[20] = test system: Radical scavenging activity; test: Antioxidant activity assessed as DPPH radical scavenging activity at 100 uM
Method in brief: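 Compound (100 μM) added to 100 μM DPPH in dioxane/ethanol. Kept at ambient temperature 20 min, then absorbance read at 517 nm. Percent DPPH scavenging taken from difference between test and control.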

[21] = Antioxidant activity assessed as inhibition of nitric oxide production at 100 uM
Method in brief: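 Sodium nitroprusside ([…]) in phosphate buffer pH 7.4 incubated with 100 μM compound (dioxane/methanol) at 25 °C for 120 min; solvent-only control. Aliquots mixed 1:1 with Griess reagent (1% sulfanilamide, 0.1% N-naphthylethylenediamine, 2% phosphoric acid). Absorbance at 546 nm, triplicate.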

Fusarium solani [22] = test: Antifungal activity against Fusarium solani after 48 hrs by microdilution susceptibility assay; method in brief: as §2
Proteus vulgaris [23] = test: Antibacterial activity against Proteus vulgaris at 100 ug/disk after 24 hrs by disk diffusion method; conditions: read-out: IZ; method in brief: as §1
Bacillus subtilis [24] = test: Antibacterial activity against Bacillus subtilis at 100 ug/disk after 24 hrs by disk diffusion method; conditions: read-out: IZ; method in brief: as §1

MIC (Aspergillus niger [2])	MIC (Staphylococcus aureus [3])	MIC (Klebsiella pneumoniae [4])	MIC (Curvularia lunata [7])	MIC (Proteus vulgaris [13])	MIC (Bacillus subtilis [18])	SMILES	zone of inhibition at 200 µg/disc (Staphylococcus aureus [1])	zone of inhibition at 100 µg/disc (Klebsiella pneumoniae [5])	zone of inhibition at 200 µg/disc (Proteus vulgaris [6])	zone of inhibition at 100 µg/disc (Staphylococcus aureus [8])	zone of inhibition at 200 µg/disc (Bacillus subtilis [9])	zone of inhibition at 100 µg/disc (Aspergillus niger [10])	zone of inhibition at 100 µg/disc (Fusarium solani [11])	zone of inhibition at 200 µg/disc (Curvularia lunata [12])	inhibition [14]	zone of inhibition at 200 µg/disc (Klebsiella pneumoniae [15])	zone of inhibition at 200 µg/disc (Fusarium solani [16])	zone of inhibition at 200 µg/disc (Aspergillus niger [17])	zone of inhibition at 100 µg/disc (Curvularia lunata [19])	inhibition [20]	other results
100 µg/mL (≈ 270 µM)	100 µg/mL (≈ 270 µM)	100 µg/mL (≈ 270 µM)	100 µg/mL (≈ 270 µM)	100 µg/mL (≈ 270 µM)	50 µg/mL (≈ 135 µM)	O=S(=O)(CC1=NCCS1)c1c[nH]cc1S(=O)(=O)c1ccccc1	30 mm	23 mm	28 mm	29 mm	32 mm	30 mm	34 mm	35 mm	32.4%	25 mm	37 mm	33 mm	32 mm	33.8%	inhibition [21]: 34.6%; MIC (Fusarium solani [22]): 100 µg/mL (≈ 270 µM); zone of inhibition at 100 µg/disc (Proteus vulgaris [23]): 24 mm; zone of inhibition at 100 µg/disc (Bacillus subtilis [24]): 30 mm
25 µg/mL (≈ 61.7 µM)	25 µg/mL (≈ 61.7 µM)	50 µg/mL (≈ 123 µM)	12.5 µg/mL (≈ 30.9 µM)	50 µg/mL (≈ 123 µM)	12.5 µg/mL (≈ 30.9 µM)	O=S(=O)(CC1=NCCS1)c1c[nH]cc1S(=O)(=O)c1ccc(Cl)cc1	34 mm	27 mm	30 mm	32 mm	35 mm	34 mm	35 mm	41 mm	40.4%	29 mm	38 mm	38 mm	36 mm	40.5%	inhibition [21]: 41.4%; MIC (Fusarium solani [22]): 50 µg/mL (≈ 123 µM); zone of inhibition at 100 µg/disc (Proteus vulgaris [23]): 29 mm; zone of inhibition at 100 µg/disc (Bacillus subtilis [24]): 33 mm
